ChEMBL document CHEMBL3865831, “Cantharimide and Its Derivatives from the Blister Beetle Mylabris phalerata Palla” (J Nat Prod, 2016)

How the values were obtained:
[1] = Cytotoxicity against human BGC823 cells measured after 72 hrs by MTT assay; format: functional, cell-based; details: BGC-823, 72 h
Summary of the method: (§1)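 Cells were exposed to serial dilutions of compound from 1.00 to 100 μg/mL for 72 h. MTT (400 μg/mL) was then added for 4 h, replaced with DMSO, and absorbance was read at 540 nm. Cantharidin was the positive control.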

[2] = Cytotoxicity against human HepG2.2.15 cells after 72 hrs by MTT assay; format: functional, cell-based; details: HepG2 2.2.15, 72 h; summary of the method: as §1
[3] = Cytotoxicity against human HCT116 cells measured after 72 hrs by MTT assay; format: functional, cell-based; details: HCT-116, 72 h; summary of the method: as §1
[4] = Toxicity against human HepG2.2.15 cells infected with HBV after 72 hrs by MTT assay; format: cell-based, HepG2 2.2.15; summary of the method: as §1
[5] = tested on: Hepatitis B virus; assay: Antiviral activity against Hepatitis B virus infected human HepG2.2.15 cells assessed as inhibition of HBsAg secretion measured after 96 hrs by ELISA; format: functional; details: HepG2.2.15, 96 h
Summary of the method: (§2)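 HepG2.2.15 cells, stably transfected with the HBV genome, were grown for 24 h in DMEM with 10% FBS, 100 μg/mL G418 and penicillin/streptomycin at 37 °C under 5% CO2. Compounds diluted in culture medium were then added for 96 h. HBeAg or HBsAg in the collected medium was measured by ELISA. Adefovir dipivoxil was the positive control. Data are mean ± SD, n = 3.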

[6] = tested on: Hepatitis B virus; assay: Antiviral activity against Hepatitis B virus infected human HepG2.2.15 cells assessed as inhibition of HBeAg secretion measured after 96 hrs by ELISA; format: functional; details: HepG2.2.15, 96 h; summary of the method: as §2
[7] = Selectivity index, ratio of CC50 for human HepG2.2.15 cells to IC50 for inhibition of HBeAg secretion in Hepatitis B virus infected human HepG2.2.15 cells; format: functional
Summary of the method: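 SI is CC50 in HepG2.2.15 cells divided by IC50 for HBeAg inhibition, the latter measured by ELISA of medium after 96 h of compound treatment. Values are from triplicate determinations.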

C[C@]12C(=O)N(CCCO)C(=O)[C@H]1[C@@H]1CC[C@H]2O1
IC50 [1]: > 10 µM
IC50 [2]: > 10 µM
IC50 [3]: > 10 µM

C[C@@]12C(=O)N(CCCCN3C(=O)[C@@]4(C)[C@@H]5CC[C@@H](O5)[C@@]4(C)C3=O)C(=O)[C@]1(C)[C@H]1CC[C@@H]2O1
IC50 [1]: > 10 µM
IC50 [2]: > 10 µM
IC50 [3]: > 10 µM
CC50 at 72 h [4]: > 220 µM
IC50 [5]: > 110 µM
IC50 [6]: 19 µM

C[C@@]12C(=O)N(CC(N)=O)C(=O)[C@]1(C)[C@H]1CC[C@@H]2O1
IC50 [1]: > 10 µM
IC50 [2]: > 10 µM
IC50 [3]: > 10 µM

CNC(=O)CCCN1C(=O)[C@@]2(C)[C@@H]3CC[C@@H](O3)[C@@]2(C)C1=O
IC50 [1]: > 10 µM
IC50 [2]: > 10 µM
IC50 [3]: > 10 µM

C[C@@]12C(=O)N(CCO)C(=O)[C@]1(C)[C@H]1CC[C@@H]2O1
IC50 [1]: > 10 µM
IC50 [2]: > 10 µM
IC50 [3]: > 10 µM
CC50 at 72 h [4]: > 420 µM
IC50 [5]: > 210 µM
IC50 [6]: 62 µM

CN1C(=O)[C@@]2(C)[C@@H]3CC[C@@H](O3)[C@@]2(CO)C1=O
IC50 [1]: > 10 µM
IC50 [2]: > 10 µM
IC50 [3]: > 10 µM

C[C@@]12C(=O)N(CCO)C(=O)[C@]1(CO)[C@H]1CC[C@@H]2O1
IC50 [1]: > 10 µM
IC50 [2]: > 10 µM
IC50 [3]: > 10 µM

CNC(=O)CCCN1C(=O)[C@H]2[C@@H]3CC[C@@H](O3)[C@@]2(C)C1=O
IC50 [1]: > 10 µM
IC50 [2]: > 10 µM
IC50 [3]: > 10 µM

C[C@]12C(=O)N(CC(N)=O)C(=O)[C@H]1[C@@H]1CC[C@H]2O1
IC50 [1]: > 10 µM
IC50 [2]: > 10 µM
IC50 [3]: > 10 µM

C[C@@]12C(=O)N(CCCN3C(=O)[C@@]4(C)[C@@H]5CC[C@@H](O5)[C@@]4(C)C3=O)C(=O)[C@]1(C)[C@H]1CC[C@@H]2O1
IC50 [1]: > 10 µM
IC50 [2]: > 10 µM
IC50 [3]: > 10 µM

C[C@@]12C(=O)NC(=O)[C@]1(CO)[C@H]1CC[C@@H]2O1
IC50 [1]: > 10 µM
IC50 [2]: > 10 µM
IC50 [3]: > 10 µM

C[C@@]12C(=O)N(CCCO)C(=O)[C@]1(C)[C@H]1CC[C@@H]2O1
IC50 [1]: > 10 µM
IC50 [2]: > 10 µM
IC50 [3]: > 10 µM

C[C@@]12C(=O)N(CCCO)C(=O)[C@]1(CO)[C@H]1CC[C@@H]2O1
IC50 [1]: > 10 µM
IC50 [2]: > 10 µM
IC50 [3]: > 10 µM

C[C@]12C(=O)NC(=O)[C@H]1[C@@H]1CC[C@H]2O1
IC50 [1]: > 10 µM
IC50 [2]: > 10 µM
IC50 [3]: > 10 µM

C[C@@]12C(=O)NC(=O)[C@]1(C)[C@H]1CC[C@@H]2O1
IC50 [1]: > 10 µM
IC50 [2]: > 10 µM
IC50 [3]: > 10 µM
CC50 at 72 h [4]: 280 µM
Ratio CC50/IC50 [7]: 6.7
IC50 [5]: > 260 µM
IC50 [6]: 42 µM

C[C@@]12C(=O)N(CCC(N)=O)C(=O)[C@]1(C)[C@H]1CC[C@@H]2O1
IC50 [1]: > 10 µM
IC50 [2]: > 10 µM
IC50 [3]: > 10 µM

C[C@@]12C(=O)N(CCc3ccc(O)cc3)C(=O)[C@]1(C)[C@H]1CC[C@@H]2O1
IC50 [1]: > 10 µM
IC50 [2]: > 10 µM
IC50 [3]: > 10 µM
CC50 at 72 h [4]: > 320 µM
IC50 [5]: > 160 µM
IC50 [6]: 58 µM

CC(=O)CN1C(=O)[C@@]2(C)[C@@H]3CC[C@@H](O3)[C@@]2(C)C1=O
IC50 [1]: > 10 µM
IC50 [2]: > 10 µM
IC50 [3]: > 10 µM

CC(C)(C)C(=O)OCOP(=O)(COCCn1cnc2c(N)ncnc21)OCOC(=O)C(C)(C)C [ADEFOVIR DIPIVOXIL]
CC50 at 72 h [4]: > 400 µM
IC50 [5]: 270 µM
IC50 [6]: 290 µM
